In ChEMBL document CHEMBL5247671, “Design and Synthesis of Pyrazole-Based Macrocyclic Kinase Inhibitors Targeting BMPR2” (ACS Med Chem Lett, 2023):

Experiments:
[1] = biological target: Glycogen synthase kinase-3 beta (Homo sapiens, UniProt P49841); experiment: Inhibition of N-terminal NanoLuc-fused full length intact GSK3B (unknown origin) transfected in HEK293T cells incubated for 2 hrs in presence of tracer K8 by NanoBRET assay; assay type: cell-based
Outline: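 Cellular target engagement by NanoBRET in intact cells expressing NanoLuc-fused GSK3A or GSK3B, with EC50 values derived from tracer displacement.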

[2] = biological target: T1, Tyrosine-protein kinase Mer (Homo sapiens) (UniProt Q12866); experiment: Inhibition of recombinant MERTK (unknown origin) at 10 uM by DSF assay relative to staurosporine
T1 sequence (whole entry): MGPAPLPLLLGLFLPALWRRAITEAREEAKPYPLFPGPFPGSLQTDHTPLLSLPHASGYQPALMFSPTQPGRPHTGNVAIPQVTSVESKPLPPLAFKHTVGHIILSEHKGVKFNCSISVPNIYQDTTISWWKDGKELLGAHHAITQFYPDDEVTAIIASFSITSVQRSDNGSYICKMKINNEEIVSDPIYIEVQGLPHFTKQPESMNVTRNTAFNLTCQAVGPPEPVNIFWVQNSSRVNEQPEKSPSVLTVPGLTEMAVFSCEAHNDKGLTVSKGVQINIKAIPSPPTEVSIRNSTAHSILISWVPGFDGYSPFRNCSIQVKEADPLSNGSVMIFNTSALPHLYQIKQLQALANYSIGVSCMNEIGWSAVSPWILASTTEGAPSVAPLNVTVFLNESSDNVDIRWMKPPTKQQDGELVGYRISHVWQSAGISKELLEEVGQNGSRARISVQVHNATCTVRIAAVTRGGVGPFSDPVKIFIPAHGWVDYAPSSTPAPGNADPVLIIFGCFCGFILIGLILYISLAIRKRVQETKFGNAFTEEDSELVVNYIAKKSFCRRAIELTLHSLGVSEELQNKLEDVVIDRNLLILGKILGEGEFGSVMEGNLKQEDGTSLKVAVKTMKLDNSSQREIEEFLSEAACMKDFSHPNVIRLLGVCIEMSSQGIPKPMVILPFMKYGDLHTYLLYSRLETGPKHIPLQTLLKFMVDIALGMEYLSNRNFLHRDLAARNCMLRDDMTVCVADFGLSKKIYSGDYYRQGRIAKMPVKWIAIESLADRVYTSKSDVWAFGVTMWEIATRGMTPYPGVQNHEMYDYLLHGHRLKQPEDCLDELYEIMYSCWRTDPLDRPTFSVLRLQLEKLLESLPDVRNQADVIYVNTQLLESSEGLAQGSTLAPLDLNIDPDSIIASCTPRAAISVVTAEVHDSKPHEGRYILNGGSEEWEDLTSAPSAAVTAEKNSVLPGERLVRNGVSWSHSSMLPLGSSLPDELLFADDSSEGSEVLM
Outline: (§1)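 Differential scanning fluorimetry on an in-house panel of 90 recombinant kinases. Stabilization is read as the shift in melting temperature (ΔTm) relative to ligand-free protein. Staurosporine served as the positive control, and binding was also compared against its ΔTm.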

[3] = biological target: BMP-2-inducible protein kinase (Homo sapiens) (UniProt Q9NSY1); experiment: Inhibition of recombinant BMP2K (unknown origin) at 10 uM by DSF assay relative to staurosporine; outline: as §1
[4] = biological target: T2, Serine/threonine-protein kinase 4 (Homo sapiens) (UniProt Q13043); experiment: Binding affinity to recombinant STK4 (unknown origin) assessed as change in melting temperature at 10 uM by DSF assay; outline: as §1
T2 sequence (whole entry): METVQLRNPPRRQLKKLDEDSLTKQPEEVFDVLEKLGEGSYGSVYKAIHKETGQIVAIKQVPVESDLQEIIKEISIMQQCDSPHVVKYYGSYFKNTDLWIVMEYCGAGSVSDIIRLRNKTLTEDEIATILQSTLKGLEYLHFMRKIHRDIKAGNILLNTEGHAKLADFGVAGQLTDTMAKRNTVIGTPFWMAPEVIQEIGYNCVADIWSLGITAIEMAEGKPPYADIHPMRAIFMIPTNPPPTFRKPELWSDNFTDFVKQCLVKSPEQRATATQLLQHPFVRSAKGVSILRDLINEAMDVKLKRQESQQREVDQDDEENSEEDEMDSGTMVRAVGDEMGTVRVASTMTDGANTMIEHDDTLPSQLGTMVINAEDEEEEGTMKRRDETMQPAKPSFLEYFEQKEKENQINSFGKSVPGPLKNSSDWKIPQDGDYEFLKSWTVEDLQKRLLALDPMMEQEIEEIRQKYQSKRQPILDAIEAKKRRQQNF

[5] = biological target: Cyclin-dependent kinase 2 (Homo sapiens) (UniProt P24941); experiment: Inhibition of recombinant CDK2 (unknown origin) at 10 uM by DSF assay relative to staurosporine; outline: as §1
[6] = biological target: Serine/threonine-protein kinase RIO2 (Homo sapiens) (UniProt Q9BVS4); experiment: Inhibition of RIOK2 (unknown origin) assessed as residual activity at 1 uM by Kinomescan assay relative to staurosporine
[7] = biological target: T3, MAP/microtubule affinity-regulating kinase 4 (Homo sapiens) (UniProt Q96L34); experiment: Binding affinity to recombinant MARK4 (unknown origin) assessed as change in melting temperature at 10 uM by DSF assay; outline: as §1
T3 sequence (whole entry): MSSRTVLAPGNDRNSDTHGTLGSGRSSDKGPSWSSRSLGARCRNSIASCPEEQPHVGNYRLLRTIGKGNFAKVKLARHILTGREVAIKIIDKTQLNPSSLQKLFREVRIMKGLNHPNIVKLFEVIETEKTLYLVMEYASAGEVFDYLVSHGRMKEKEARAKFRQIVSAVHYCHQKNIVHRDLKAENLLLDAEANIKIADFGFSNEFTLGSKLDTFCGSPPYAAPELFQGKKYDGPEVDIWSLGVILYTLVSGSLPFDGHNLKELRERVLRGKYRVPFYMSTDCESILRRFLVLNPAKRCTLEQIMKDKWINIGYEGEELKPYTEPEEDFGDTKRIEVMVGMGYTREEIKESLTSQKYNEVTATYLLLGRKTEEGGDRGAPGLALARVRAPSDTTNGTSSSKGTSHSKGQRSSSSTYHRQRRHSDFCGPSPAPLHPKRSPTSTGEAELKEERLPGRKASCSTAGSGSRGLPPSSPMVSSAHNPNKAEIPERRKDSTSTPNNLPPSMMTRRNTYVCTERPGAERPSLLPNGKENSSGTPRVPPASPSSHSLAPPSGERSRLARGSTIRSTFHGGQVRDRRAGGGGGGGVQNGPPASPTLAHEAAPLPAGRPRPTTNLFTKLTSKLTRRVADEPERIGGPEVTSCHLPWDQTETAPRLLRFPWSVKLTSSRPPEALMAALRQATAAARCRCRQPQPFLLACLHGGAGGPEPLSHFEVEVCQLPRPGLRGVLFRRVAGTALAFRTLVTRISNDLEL

[8] = biological target: T2, Serine/threonine-protein kinase 4 (Homo sapiens); experiment: Inhibition of recombinant STK4 (unknown origin) at 10 uM by DSF assay relative to staurosporine; outline: as §1
[9] = biological target: Serine/threonine-protein kinase 24 (Homo sapiens) (UniProt Q9Y6E0); experiment: Inhibition of recombinant MST3 (unknown origin) at 10 uM by DSF assay relative to staurosporine; outline: as §1
[10] = biological target: T1, Tyrosine-protein kinase Mer (Homo sapiens); experiment: Binding affinity to recombinant MERTK (unknown origin) assessed as change in melting temperature at 10 uM by DSF assay; outline: as §1

Serine/threonine-protein kinase 24 (Homo sapiens), sequence (Q9Y6E0 whole entry, looked up): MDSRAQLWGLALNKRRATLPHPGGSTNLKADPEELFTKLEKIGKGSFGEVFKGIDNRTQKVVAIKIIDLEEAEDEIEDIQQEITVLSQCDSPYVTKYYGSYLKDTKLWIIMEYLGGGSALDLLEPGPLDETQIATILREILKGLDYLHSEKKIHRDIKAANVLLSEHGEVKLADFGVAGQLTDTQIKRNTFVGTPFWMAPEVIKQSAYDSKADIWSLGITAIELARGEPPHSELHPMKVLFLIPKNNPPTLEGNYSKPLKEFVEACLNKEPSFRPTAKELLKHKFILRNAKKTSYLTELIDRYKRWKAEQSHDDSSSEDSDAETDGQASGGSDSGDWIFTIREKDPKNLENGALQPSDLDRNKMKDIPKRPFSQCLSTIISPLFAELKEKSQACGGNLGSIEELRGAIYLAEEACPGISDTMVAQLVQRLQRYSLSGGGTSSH
Glycogen synthase kinase-3 beta, sequence (P49841 whole entry, the tested form may be a part): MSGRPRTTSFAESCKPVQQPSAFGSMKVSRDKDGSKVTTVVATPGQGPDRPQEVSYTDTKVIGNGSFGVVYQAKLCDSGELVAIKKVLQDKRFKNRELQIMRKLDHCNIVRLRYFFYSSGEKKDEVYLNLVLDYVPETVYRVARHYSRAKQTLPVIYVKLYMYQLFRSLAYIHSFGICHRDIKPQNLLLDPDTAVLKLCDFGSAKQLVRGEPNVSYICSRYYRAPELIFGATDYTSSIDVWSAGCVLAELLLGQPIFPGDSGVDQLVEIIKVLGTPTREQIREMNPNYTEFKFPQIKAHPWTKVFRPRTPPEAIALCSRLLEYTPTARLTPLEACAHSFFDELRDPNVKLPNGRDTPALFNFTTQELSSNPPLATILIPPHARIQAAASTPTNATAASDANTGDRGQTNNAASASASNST
Serine/threonine-protein kinase RIO2 (Homo sapiens), sequence (Q9BVS4 whole entry, looked up): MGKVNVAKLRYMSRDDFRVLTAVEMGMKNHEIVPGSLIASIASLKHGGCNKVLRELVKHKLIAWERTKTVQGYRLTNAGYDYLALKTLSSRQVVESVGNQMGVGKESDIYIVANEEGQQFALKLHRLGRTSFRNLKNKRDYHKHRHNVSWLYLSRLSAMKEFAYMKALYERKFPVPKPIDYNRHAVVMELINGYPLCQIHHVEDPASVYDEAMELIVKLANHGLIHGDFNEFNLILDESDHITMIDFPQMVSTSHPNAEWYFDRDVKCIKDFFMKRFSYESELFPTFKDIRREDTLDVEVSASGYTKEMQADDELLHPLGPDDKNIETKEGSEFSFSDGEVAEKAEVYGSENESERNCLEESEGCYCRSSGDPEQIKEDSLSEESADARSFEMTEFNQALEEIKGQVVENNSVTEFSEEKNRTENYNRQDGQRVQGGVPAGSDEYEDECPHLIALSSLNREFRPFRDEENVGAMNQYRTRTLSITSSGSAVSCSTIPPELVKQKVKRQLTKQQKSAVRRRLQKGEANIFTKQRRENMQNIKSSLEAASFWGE
BMP-2-inducible protein kinase (Homo sapiens), sequence (Q9NSY1 whole entry, looked up): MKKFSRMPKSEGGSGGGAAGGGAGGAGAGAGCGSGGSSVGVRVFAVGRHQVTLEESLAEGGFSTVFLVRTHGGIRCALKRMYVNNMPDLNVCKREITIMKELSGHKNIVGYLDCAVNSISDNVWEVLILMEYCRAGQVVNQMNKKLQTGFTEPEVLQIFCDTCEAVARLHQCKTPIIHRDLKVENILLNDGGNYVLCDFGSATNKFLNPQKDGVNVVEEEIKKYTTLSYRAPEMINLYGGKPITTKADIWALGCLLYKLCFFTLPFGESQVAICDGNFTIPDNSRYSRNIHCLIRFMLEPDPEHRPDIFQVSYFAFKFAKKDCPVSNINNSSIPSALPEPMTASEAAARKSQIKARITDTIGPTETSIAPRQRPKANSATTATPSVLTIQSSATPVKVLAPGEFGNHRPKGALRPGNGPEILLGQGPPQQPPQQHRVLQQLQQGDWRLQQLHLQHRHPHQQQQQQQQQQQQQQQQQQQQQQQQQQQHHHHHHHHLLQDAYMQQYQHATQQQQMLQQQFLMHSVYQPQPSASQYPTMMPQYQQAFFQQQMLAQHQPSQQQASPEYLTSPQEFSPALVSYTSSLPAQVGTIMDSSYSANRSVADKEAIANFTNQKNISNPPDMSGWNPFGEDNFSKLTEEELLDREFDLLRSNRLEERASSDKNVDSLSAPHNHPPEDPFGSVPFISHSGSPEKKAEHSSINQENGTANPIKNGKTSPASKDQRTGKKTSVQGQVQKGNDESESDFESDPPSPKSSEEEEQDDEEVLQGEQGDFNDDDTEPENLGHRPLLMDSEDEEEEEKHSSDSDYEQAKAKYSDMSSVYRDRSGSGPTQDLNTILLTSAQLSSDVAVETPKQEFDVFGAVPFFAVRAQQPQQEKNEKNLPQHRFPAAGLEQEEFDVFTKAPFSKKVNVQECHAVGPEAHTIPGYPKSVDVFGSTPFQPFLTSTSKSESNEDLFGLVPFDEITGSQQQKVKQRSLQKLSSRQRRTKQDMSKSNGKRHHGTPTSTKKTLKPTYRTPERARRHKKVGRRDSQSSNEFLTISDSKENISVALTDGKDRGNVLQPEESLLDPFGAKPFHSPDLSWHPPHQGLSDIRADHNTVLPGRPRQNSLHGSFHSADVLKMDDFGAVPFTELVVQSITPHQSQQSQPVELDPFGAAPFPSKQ

IC50 [1]: 34 µM | inhibition [2]: 48% | inhibition [3]: 30% | ΔTm [4]: 3.2 °C | inhibition [5]: 25% | Activity [6]: 27% | ΔTm [7]: 3.8 °C | inhibition [8]: 22% | inhibition [9]: 44% | ΔTm [10]: 3.2 °C
SMILES: O=C1NCCc2ccc(cc2)Nc2nccc(n2)Nc2cc1[nH]n2
